# Measured values of several laboratories.
# Protocols differ between the studies behind these lines.
# Target: Mitogen-activated protein kinase kinase kinase 5 (MAP3K5, Homo sapiens, UniProt Q99683)
# Residues used in one study (Q99683 1-1374): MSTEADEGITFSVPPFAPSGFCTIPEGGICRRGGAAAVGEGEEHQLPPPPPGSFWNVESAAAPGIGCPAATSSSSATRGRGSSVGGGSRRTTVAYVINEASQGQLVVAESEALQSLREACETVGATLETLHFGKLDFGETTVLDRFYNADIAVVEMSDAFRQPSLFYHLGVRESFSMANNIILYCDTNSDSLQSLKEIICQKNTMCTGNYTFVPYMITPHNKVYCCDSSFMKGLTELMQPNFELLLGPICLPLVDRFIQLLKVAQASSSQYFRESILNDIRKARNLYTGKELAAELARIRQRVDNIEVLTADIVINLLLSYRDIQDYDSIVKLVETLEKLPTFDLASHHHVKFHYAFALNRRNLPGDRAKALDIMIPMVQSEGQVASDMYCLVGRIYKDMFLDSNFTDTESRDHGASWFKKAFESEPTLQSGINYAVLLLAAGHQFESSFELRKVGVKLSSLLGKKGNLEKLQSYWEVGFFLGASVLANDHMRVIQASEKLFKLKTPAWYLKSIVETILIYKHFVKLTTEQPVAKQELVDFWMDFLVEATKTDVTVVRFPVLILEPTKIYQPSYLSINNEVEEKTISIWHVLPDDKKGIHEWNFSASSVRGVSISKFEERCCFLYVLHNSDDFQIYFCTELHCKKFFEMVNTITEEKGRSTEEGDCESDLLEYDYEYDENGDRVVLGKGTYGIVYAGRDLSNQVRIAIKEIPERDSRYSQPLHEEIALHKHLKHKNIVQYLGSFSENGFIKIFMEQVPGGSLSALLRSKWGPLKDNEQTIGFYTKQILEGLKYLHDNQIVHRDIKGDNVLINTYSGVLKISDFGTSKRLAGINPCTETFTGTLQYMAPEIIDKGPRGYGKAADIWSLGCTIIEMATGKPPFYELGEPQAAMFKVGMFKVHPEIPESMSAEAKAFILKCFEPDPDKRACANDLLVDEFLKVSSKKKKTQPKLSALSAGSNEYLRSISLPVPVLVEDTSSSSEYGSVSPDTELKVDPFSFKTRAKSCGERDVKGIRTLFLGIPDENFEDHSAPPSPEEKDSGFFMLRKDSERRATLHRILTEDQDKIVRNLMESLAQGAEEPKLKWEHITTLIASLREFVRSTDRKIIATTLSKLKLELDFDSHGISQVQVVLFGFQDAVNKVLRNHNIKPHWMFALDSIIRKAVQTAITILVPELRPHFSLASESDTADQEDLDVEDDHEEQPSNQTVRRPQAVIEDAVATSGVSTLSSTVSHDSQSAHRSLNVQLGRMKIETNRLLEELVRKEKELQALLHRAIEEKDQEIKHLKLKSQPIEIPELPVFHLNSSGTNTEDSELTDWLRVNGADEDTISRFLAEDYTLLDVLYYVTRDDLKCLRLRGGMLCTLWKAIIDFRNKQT
Compound,test,system,setting,quantity,result
Cn1nc(C(F)(F)F)cc1-c1cnc(N2CCc3cc(S(=O)(=O)Nc4c(F)cc(Cl)cc4F)cc(N4CCCC4=O)c32)nc1,"cell-free assay, competition with immobilised ligand",,1 µM,remaining binding,100%
CCCS(=O)(=O)Nc1ccc(F)c(C(=O)c2c[nH]c3ncc(-c4ccc(Cl)cc4)cc23)c1F,"enzyme activity, inhibitor",,1 µM,inhibition,< 10%
CNCc1ccc(-c2cc(-c3nc(-c4ccc(S(=O)(=O)C(C)C)cc4)cnc3N)on2)cc1,"enzyme activity, inhibitor",,0.4 µM,inhibition,0%
Cn1nc(C(=O)NCc2ccc(C(=O)O)cc2)cc1-c1ccc2[nH]ccc2c1,"cell-free assay, competition with immobilised ligand",,0.1 µM,remaining binding,86%
Cc1cc(NC(=O)c2cccc3cc(-c4cccc5[nH]nc(N)c45)ccc23)ccc1F,"enzyme activity, inhibitor",,0.1 µM,activity vs control,109%
CC(C)c1ccc(NC(=O)c2cccs2)c(-c2nc3ccccc3[nH]c2=O)c1,"enzyme activity, inhibitor",,1 µM,activity vs control,107%
CC(C)CC(=O)N1CCc2nc(-c3ccc(Br)cc3)nc(N(C)Cc3ccccc3)c2C1,"cell-free assay, competition with immobilised ligand",,0.1 µM,remaining binding,91%
CNC(=O)c1cc(Oc2ccc(NC(=O)Nc3ccc(Cl)c(C(F)(F)F)c3)cc2)ccn1,"enzyme activity, inhibitor",,0.3 µM,inhibition,0%
Cn1c2c(Cl)c(Cl)ccc2c2cc[nH]c(=O)c21,"thermal stability, DSF",,10 µM,ΔTm,2.1 °C
CCOc1cc(-c2nncn2C)ccc1Nc1ncc2cc(C)nc(NCC(C)(C)C)c2n1,"cell-free assay, TR-FRET",,1 µM,inhibition,≤ 15%
CC(C)(C)c1nc2c(s1)c1nc(N)ncc1c1ccc(NS(=O)(=O)c3c(F)cccc3F)c(F)c12,"enzyme activity, inhibitor, radiometric",,1 µM,remaining activity,104%
O=C(Nc1cnn(-c2csc(C(=O)NC3COC3)c2)c1)Nc1ccccc1Cl,"enzyme activity, inhibitor",,5 µM,remaining activity,91.2%
FC(F)(F)Oc1cccc(-c2cnc3ccc(-c4ccncc4)nn23)c1,"enzyme activity, inhibitor, radiometric",,5 µM,activity vs control,104%
O=C1Nc2ccc(Cl)cc2C1=Cc1cc(Cl)c(O)c(Cl)c1,cell-free assay,,0.5 µM,remaining signal,106%
CC1=C(C#N)[C@@H](c2ccc3[nH]nc(C)c3c2)C(C#N)=C(c2ccc(Cl)cc2)N1,"cell-free assay, competition with immobilised ligand",,1 µM,remaining binding,100%
Oc1cccc(-c2nc(N3CCOCC3)c3oc4ncccc4c3n2)c1,"enzyme activity, inhibitor",,10 µM,remaining activity,101%
c1ccc(CNc2nc(N3CCOc4ccccc43)nc3c2CCCC3)cc1,"target engagement in cells, inhibitor, chemoproteomics",,20 mM,inhibition,-10.3%
CO[C@@H](C)c1c(Nc2ccc([C@@H](N(C)C(=O)C3CCS(=O)(=O)CC3)C(F)(F)F)cc2)cnc2cc(Cl)nn12,"cell-free assay, competition with immobilised ligand",,1 µM,remaining binding,81%
COc1cc(Nc2cnc(C#N)c(O[C@H](C)CN(C)C)n2)ncc1-c1cnn(C)c1,"enzyme activity, inhibitor, radiometric",,10 µM,remaining activity,67%
Cc1ccc(Nc2nccc(N(C)c3ccc4c(C)n(C)nc4c3)n2)cc1S(N)(=O)=O,"enzyme activity, inhibitor",,0.3 µM,inhibition,6%
CCCOc1ccc(OC)c(F)c1C(=O)c1ccc(C(=O)N[C@@H]2CNC[C@H]2NC(=O)c2ccc3[nH]ncc3c2)cc1,"enzyme activity, inhibitor",,10 µM,remaining activity,83%
Nc1ncnc2occ(-c3ccc(NC(=O)Nc4cc(C(F)(F)F)ccc4F)cc3)c12,"cell-free assay, inhibitor",,20 µM,remaining signal,7.8%
CC/C(=N\NC(=O)NCc1cccc(O)c1)c1ccc(O)c(C)c1O,"enzyme activity, inhibitor",,0.1 µM,inhibition,4%
N#CC1c2c([nH]c3c(Cl)c(Cl)ccc23)C(=O)NC12CCCCC2 (racemic),"thermal stability, DSF",,10 µM,ΔTm,0.6 °C
c1ccc(N2CCN(Cc3nc4ccccc4[nH]3)CC2)nc1,"binding, competition with immobilised ligand",,1 µM,remaining binding,93%
FC(F)c1nc2ccccc2n1-c1nc(N2CCOCC2)nc(N2CCOCC2)n1,"enzyme activity, inhibitor",,10 µM,remaining activity,90%
CCN(CC)c1ccc(C2=NNC(=O)CC2C)cc1[N+](=O)[O-] (stereo not drawn),"enzyme activity, inhibitor",,10 µM,remaining activity,101%
CCN1CCN(Cc2ccc(NC(=O)c3ccc(C)c(Oc4ccnc5[nH]ccc45)c3)cc2C(F)(F)F)CC1,"target engagement in cells, inhibitor, chemoproteomics",A-375,0.5 µM,inhibition,-10.5%
C[S+]([O-])c1ccc(-c2nc(-c3ccncc3)c(-c3ccc(F)cc3)[nH]2)cc1 (stereo not drawn),cell-free assay,,0.5 µM,remaining signal,107%
CS(=O)(=O)N1CCCC(NC(=O)[C@H](CCC2CCCCC2)NC(=O)c2ccc(CNc3ncnc4c3nnn4-c3ccccc3)cc2)C1 (stereo partly drawn),"cell-free assay, competition with immobilised ligand",,0.1 µM,remaining binding,100%
Cn1c2c(Cl)c(Cl)ccc2c2cc(N)[nH]c(=O)c21,"thermal stability, DSF",,10 µM,ΔTm,1.5 °C
CCN(CC)CCNC(=O)c1c(C)[nH]c(/C=C2\C(=O)Nc3ccc(F)cc32)c1C,"enzyme activity, inhibitor",,0.3 µM,inhibition,4%
Cn1c2c(c3ccc(Cl)c(Cl)c31)C(C#N)C1(CCOCC1)NC2=O (stereo not drawn),"thermal stability, DSF",,10 µM,ΔTm,0.4 °C
CCN1CCN(Cc2ccc(NC(=O)c3ccc(C)c(/C=C/c4cnc5[nH]ccc5c4OC)c3)cc2C(F)(F)F)CC1,"target engagement in cells, inhibitor, chemoproteomics",A-375,0.5 µM,inhibition,-26.3%
COc1ccc2c(c1)O[C@H](c1ccc(OC)c(OC)c1)C[C@@H]2NC(=O)C1(c2ccc3c(c2)OC(F)(F)O3)CC1,"cell-free assay, competition with immobilised ligand",,1 µM,remaining binding,100%
CC1(C)NC(=O)c2[nH]c3c(Cl)c(Cl)ccc3c2C1C#N (stereo not drawn),"thermal stability, DSF",,10 µM,ΔTm,1.6 °C
